These results are taken from ChEMBL document CHEMBL1123174, “Inhibitors of Bacillus subtilis DNA polymerase III. Influence of modifications in the pyrimidine ring of anilino- and (benzylamino)pyrimidines” (J Med Chem, 1986).

Structures are written as SMILES.

Assay [1] addresses T1, DNA polymerase III PolC-type (Bacillus subtilis (strain 168), UniProt P13267). Nature of the assay: Compound was tested for its inhibitory activity against Bacillus subtilis […] using DNA Polymerase assay; IA=Inactive. A digest of the protocol: (§1)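 B. subtilis DNA polymerase III assayed as a truncated reaction: the nucleotide competing with the inhibitor class (dGTP or dATP) was omitted from the mix.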

Assay [2] deals with T1, DNA polymerase III PolC-type. Nature of the assay: Compound was tested for its inhibitory activity against Bacillus subtilis DNA topoisomerase III using DNA Polymerase assay. A digest of the protocol:
as §1

Assay [3] has the same target. Nature of the assay: Compound was tested for its inhibitory activity against DNA topoisomerase III Polymerase III using DNA Polymerase assay; IA=Inactive. Summed up: as §1
Assay [4] has the same target. Nature of the assay: Concentration producing 50% inhibition of Bacillus subtilis DNA polymerase III in the absence of dATP using DNA Polymerase assay; NA=Inactive. Summed up: as §1
For assay [5] the target is unchanged. Nature of the assay: Concentration producing 50% inhibition of Bacillus subtilis DNA polymerase III in the absence of dGTP using DNA Polymerase assay. The following applies: read-out: Ki. A digest of the protocol: as §1
Assay [6] has the same target. Nature of the assay: Concentration producing 50% inhibition of Bacillus subtilis […] in the absence using DNA Polymerase assay.
Assay [7] shares this target. Put plainly: Concentration producing 50% inhibition of Bacillus subtilis DNA polymerase III in the absence of dATP using DNA Polymerase assay; NA= Inactive. Summed up: as §1
Assay [8] has the same target. Nature of the assay: Concentration producing 50% inhibition of Bacillus subtilis […] in the presence of dATP using DNA Polymerase assay.
For assay [9] the target is unchanged. Put plainly: Concentration producing 50% inhibition of Bacillus subtilis […] in the presence of dGTP using DNA Polymerase assay.

T1 sequence (P13267 whole entry, the tested form may be a part): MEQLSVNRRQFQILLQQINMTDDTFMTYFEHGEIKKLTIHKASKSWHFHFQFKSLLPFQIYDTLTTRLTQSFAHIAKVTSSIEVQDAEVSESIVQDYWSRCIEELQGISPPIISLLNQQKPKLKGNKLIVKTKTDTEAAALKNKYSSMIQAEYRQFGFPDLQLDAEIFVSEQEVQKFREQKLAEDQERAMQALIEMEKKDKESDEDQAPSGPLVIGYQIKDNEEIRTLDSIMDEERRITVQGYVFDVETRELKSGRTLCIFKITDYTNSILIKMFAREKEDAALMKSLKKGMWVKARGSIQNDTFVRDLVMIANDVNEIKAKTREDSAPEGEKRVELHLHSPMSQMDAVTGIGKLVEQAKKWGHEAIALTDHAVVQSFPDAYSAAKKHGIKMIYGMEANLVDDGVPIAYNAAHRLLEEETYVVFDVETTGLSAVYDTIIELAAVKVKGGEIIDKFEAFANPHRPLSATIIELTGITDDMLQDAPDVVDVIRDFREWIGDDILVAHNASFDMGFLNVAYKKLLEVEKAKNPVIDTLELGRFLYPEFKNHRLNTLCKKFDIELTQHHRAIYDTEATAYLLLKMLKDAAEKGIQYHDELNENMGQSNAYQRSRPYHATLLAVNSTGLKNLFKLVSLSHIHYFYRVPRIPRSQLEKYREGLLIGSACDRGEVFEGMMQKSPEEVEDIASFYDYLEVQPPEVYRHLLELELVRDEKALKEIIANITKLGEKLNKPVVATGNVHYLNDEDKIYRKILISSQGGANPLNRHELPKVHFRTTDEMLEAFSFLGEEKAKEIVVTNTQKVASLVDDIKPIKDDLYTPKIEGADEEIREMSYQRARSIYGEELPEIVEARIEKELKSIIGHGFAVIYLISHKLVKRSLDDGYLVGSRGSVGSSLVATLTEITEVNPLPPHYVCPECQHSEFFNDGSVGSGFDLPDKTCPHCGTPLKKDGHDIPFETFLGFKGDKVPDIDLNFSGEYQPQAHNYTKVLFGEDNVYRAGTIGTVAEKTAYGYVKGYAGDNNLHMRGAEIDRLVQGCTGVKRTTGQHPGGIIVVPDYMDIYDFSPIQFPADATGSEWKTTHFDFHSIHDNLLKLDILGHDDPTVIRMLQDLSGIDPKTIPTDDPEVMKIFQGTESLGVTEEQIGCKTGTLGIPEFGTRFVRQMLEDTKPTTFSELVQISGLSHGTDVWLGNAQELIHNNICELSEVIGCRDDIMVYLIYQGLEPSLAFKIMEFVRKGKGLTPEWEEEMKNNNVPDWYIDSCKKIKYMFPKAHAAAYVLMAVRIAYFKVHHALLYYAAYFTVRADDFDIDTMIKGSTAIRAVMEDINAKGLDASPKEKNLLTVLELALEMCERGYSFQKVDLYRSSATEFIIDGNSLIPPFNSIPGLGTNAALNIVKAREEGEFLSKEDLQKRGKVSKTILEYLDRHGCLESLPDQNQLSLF

On to `Cc1ccc(Nc2nc(O)nc(O)c2N=O)cc1`, for which the Ki entry in assay [1] is recorded as “Not Active”.
`Nc1nc(Cl)cc(NCc2ccccc2)n1` had an inhibition constant Ki in assay [2] of 17 µM.
Regarding `O=Nc1c(O)nc(O)nc1NCc1ccccc1`, the Ki entry in assay [3] is recorded as “Not Active”.
Consider `Nc1nc(NCc2ccccc2)cc(SCc2ccccc2)n1`, for which the Ki entry in assay [4] is reported as “Not Active”.
Turning to `O=c1[nH]c(NCc2ccccc2)c(I)c(=O)[nH]1`, the IC50 in assay [5] came out at 9 µM.
Still for that read-out and setting: the result for `Oc1nc(O)c(Br)c(NCc2ccccc2)n1` reads 9 µM.
In the case of `CCc1c(O)nc(O)nc1Nc1ccc(C)cc1`, the Ki entry in [4] is “Not Active”.
`Cc1ccc(Nc2[nH]c(=O)[nH]c(=O)c2C)cc1`: the IC50 in assay [5] is 1580 µM.
Regarding `Cc1c(O)nc(O)nc1NCc1ccccc1`, the Ki in assay [6] was 436 µM.
For the compound `CCc1c(O)nc(O)nc1NCc1ccccc1`, the IC50 in assay [5] was found to be 2820 µM.
Consider `Nc1nc(NCc2ccccc2)cc(SCc2ccc(Cl)cc2)n1`, for which the Ki entry in [7] is on record as “Not Active”.
With `Nc1nc(O)cc(NCc2ccccc2)n1`, the Ki in [8] was 33 µM.
On to `O=c1nc(NCc2ccccc2)[nH]c(=O)[nH]1`, for which the IC50 in assay [5] came out at 20 µM.
Consider `Cc1ccc(Nc2nc(=O)[nH]c(=O)[nH]2)cc1`, for which the IC50 in assay [5] is 70 µM.
As to `Nc1nc(O)cc(Nc2ccc3c(c2)CCC3)n1`, in [8], the Ki was determined as 2 µM.
With `Cc1ccc(Nc2nc(O)nc(O)c2Br)cc1`, in assay [5], the IC50 stood at 14 µM.
Take `Oc1cc(Nc2ccc3c(c2)CCC3)nc(O)n1`: the Ki in [9] turned out to be 0.4 µM.
`O=c1cc(NCc2ccccc2)[nH]c(=O)[nH]1`: in assay [9], the Ki worked out at 7.5 µM.
